An excerpt weighted towards active compounds, which were near 2.1% of everything screened.
MC4R antagonist – human MC4R antagonism in cAMP assay | inhibition, % at 6.5 µM | actives 0.48% (n = 360,000) | MC4R-expressing cells, MTII-stimulated cAMP, LANCE TR-FRET;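 active means inhibition above its plate's cutoff, the mean of tested wells on that plate plus 3 SD, cut at about 29% in these data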;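 further: 0% = Melanotan II alone and 100% = Melanotan II plus saturating MCL0020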
Target sequence (P32245 whole entry, looked up): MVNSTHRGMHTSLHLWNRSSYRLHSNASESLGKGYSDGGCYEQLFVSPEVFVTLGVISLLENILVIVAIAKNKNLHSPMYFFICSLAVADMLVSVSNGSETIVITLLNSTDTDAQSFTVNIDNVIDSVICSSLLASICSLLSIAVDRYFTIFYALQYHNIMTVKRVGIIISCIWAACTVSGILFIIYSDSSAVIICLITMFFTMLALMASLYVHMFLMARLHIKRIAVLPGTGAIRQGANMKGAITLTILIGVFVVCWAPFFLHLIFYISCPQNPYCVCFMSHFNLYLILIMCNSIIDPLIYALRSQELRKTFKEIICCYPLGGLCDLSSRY
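Material: U2OS-MC4R stable cell line | Reagent: Melanotan II challenge after compound preincubation | Doses: One concentration, 6.5 µM nominal | Incubation: 30-min compound preincubation, 1-h Melanotan II challenge, 1-h detection, room temperature | Signal: TR-FRET cAMP assay | Replicates: One well per compound, no replicates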
SMARCA2 act – SMARCA2 function activation, primary screen; MG213 cells, MMTV-luciferase reporter, dexamethasone, overnight; activation, % at 9.1 µM; actives 1% (n = 370,000); AID 652017; in the data active means activation above about 7.8%;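 further: 0% = vehicle wells and 100% = reference activator wells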
F508del corr – CFTR F508del correction in bronchial cells | AID 720511 | actives 0.36% (n = 350,000) | activity (quench increase), % at 7.58 µM | CFBE cells, YFP halide quenching; stimulated with forskolin plus potentiator P3; % fluorescence drop versus neutral controls;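 active means mean added fluorescence quench of at least 8% versus neutral control, with both replicates also reaching 8%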;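 further: cells transiently co-express mutant CFTR-F508del with the halide-sensitive YFP; corrector assay measuring rescue of mutant channel to the surface after 24 h compound exposure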
MC4R barr agon – agonists of human melanocortin 4 receptor (MC4R) beta-arrestin; P32245; activation, % at 8.9 µM; U2OS MC4R beta-arrestin complementation, luminescence; percent of melanotan II response, DMSO zero; actives 0.98% (n = 360,000);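 active means activation above a per-plate cutoff, the mean activation of sample wells on that plate plus 3 SD, cut at about 8% in these data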
SMARCA2 act conf – SMARCA2 activation, confirmation screen; shares compounds with SMARCA2 act; actives 30% (n = 3,500); activation, % at 9.1 µM; MG213 cells, MMTV-luciferase with dexamethasone, luminescence, overnight; MG213 cells expressing E1A, Rb sequestered; DMSO wells 0%, reference activator 100%;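 active means activation above its plate's cutoff, the mean activation of tested wells plus 3 SD, cut at about 7.9% in these data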
GAL4-VP16 Luc – activates GAL4-VP16 luciferase, flagging SMARCA2 activator hits | actives 41% (n = 3,500) | activation, % at 9.1 µM | shares compounds with SMARCA2 act | HEK293 GAL4-VP16 pG5luc reporter, luciferase luminescence; scaled: DMSO wells 0%, SAHA wells 100%;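 active means activation above the solvent-only control well mean plus 3 SD, averaged across control plates, cut at about 5.2% in these data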
Active calls of the source: *.

How did CN(C)CCCN1C(=O)c2cccc3c(Br)ccc(c23)C1=O do in these assays?
MC4R antagonist: -1; SMARCA2 act: 9.2*; F508del corr: 3; MC4R barr agon: -2; SMARCA2 act conf: 35*; GAL4-VP16 Luc: 0

What do the screens show for `COc1ccc(-c2nc3ccccn3c2C=O)cc1`?
MC4R antagonist: 19; SMARCA2 act: 8.7*; MC4R barr agon: 0; SMARCA2 act conf: 8; GAL4-VP16 Luc: 9.0*

Results for CCCOc1ccc(-c2cnc(N)s2)cc1 ?
MC4R antagonist: 1; SMARCA2 act: 13*; F508del corr: 2; MC4R barr agon: 2; SMARCA2 act conf: 7; GAL4-VP16 Luc: 10*

Results for O=c1c2c(nc3cc(-c4ccc(F)cc4)[nH]n13)CCC2 ?
MC4R antagonist: -3; SMARCA2 act: 12*; MC4R barr agon: 1; SMARCA2 act conf: 13*; GAL4-VP16 Luc: 12*

Results for CN1C(=O)c2cc(NC(=O)Nc3ccccc3F)ccc2OC[C@@H]2O[C@@H](CC(=O)O)CC[C@@H]21 ?
F508del corr: -2

How did COc1ccc2c3c([nH]c2c1)[C@H](CO)N(C(=O)C1CCC1)CC31CN(C(=O)c2ccccn2)C1 do in these assays?
F508del corr: -6

What do the screens show for `COc1cc(OC)c(-c2nn3c(C4CCCCC4)nnc3s2)cc1OC`?
MC4R antagonist: -8; SMARCA2 act: 8.3*; F508del corr: 5; MC4R barr agon: 5; SMARCA2 act conf: 0; GAL4-VP16 Luc: 2

What do the screens show for `CCCOc1ccc(OCCSc2nnc(N)s2)cc1`?
MC4R antagonist: 3; SMARCA2 act: -1; MC4R barr agon: -1

How did c1ccc(CSc2nnc(NC3CCCCC3)s2)cc1 do in these assays?
MC4R antagonist: 0; SMARCA2 act: 16*; F508del corr: 2; MC4R barr agon: -1; SMARCA2 act conf: 6; GAL4-VP16 Luc: 8.6*

Results for COc1ccc(/C=N/NC(=O)CN(C2=NS(=O)(=O)c3ccccc32)c2ccccc2)cc1OC ?
MC4R antagonist: -1; SMARCA2 act: 8.1*; MC4R barr agon: -1; SMARCA2 act conf: 6; GAL4-VP16 Luc: 1

What do the screens show for `Cc1ccc(/C=C(\NC(=O)c2ccc(C)cc2)c2nc(=S)[nH][nH]2)cc1`?
MC4R antagonist: 2; SMARCA2 act: 10*; F508del corr: -1; MC4R barr agon: 7; SMARCA2 act conf: -1; GAL4-VP16 Luc: 1

What do the screens show for `COc1ccc(OC)c(-c2cc(C(=O)Nc3c(C)nn(Cc4ccc(Cl)cc4)c3C)no2)c1`?
MC4R antagonist: -1; SMARCA2 act: -1; MC4R barr agon: 0

What do the screens show for `CCNC(=O)C[C@H]1CC[C@H]2[C@@H](COC[C@H](O)CN2C(=O)Nc2ccc3c(c2)OCO3)O1`?
F508del corr: 0

Results for Oc1cccc2ccc(/C=C/c3c(F)cccc3Cl)nc12 ?
MC4R antagonist: 2; SMARCA2 act: 11*; F508del corr: -3; MC4R barr agon: -3; SMARCA2 act conf: -12; GAL4-VP16 Luc: 16*

What do the screens show for `O=C(c1ccccc1)c1ccc2c(c1)OCCCO2`?
MC4R antagonist: 7; SMARCA2 act: 11*; F508del corr: -1; MC4R barr agon: 0; SMARCA2 act conf: 8.1*; GAL4-VP16 Luc: 8.9*

Results for COc1ccc(Cl)cc1/C=C/c1ccc2cccc(O)c2n1 ?
MC4R antagonist: -3; SMARCA2 act: 6; F508del corr: 2; MC4R barr agon: -3

How did O=C(O)c1ccccc1C(=O)Nc1ccc(-c2csc(-c3ccccc3)n2)cc1 do in these assays?
MC4R antagonist: 19; SMARCA2 act: 9.5*; MC4R barr agon: -1; SMARCA2 act conf: 5; GAL4-VP16 Luc: 9.5*

What do the screens show for `CN1[C@@H]2c3ccc(-c4ccccc4F)c(=O)n3C[C@@H]2[C@@H](CO)[C@@H]1C(=O)NCc1ccncc1`?
F508del corr: -4

How did CCCc1cc2c(=O)c(-c3ccccn3)coc2cc1OC do in these assays?
MC4R antagonist: 3; SMARCA2 act: 11*; MC4R barr agon: 3; SMARCA2 act conf: 18*; GAL4-VP16 Luc: 6.2*

Results for Cc1ccccc1-c1ccc(C2[C@@H]3CN(C(=O)Nc4cccc(F)c4)C[C@H]2N3)cc1 (some centres not stated) ?
F508del corr: -3

Results for NS(=O)(=O)c1ccc2nc(NC(=O)c3ccc4ncsc4c3)sc2c1 ?
MC4R antagonist: 12; MC4R barr agon: -2

How did O=C1Nc2ccccc2S/C1=C/c1cccs1 do in these assays?
MC4R antagonist: 1; SMARCA2 act: 10*; F508del corr: 4; MC4R barr agon: 3; SMARCA2 act conf: 5; GAL4-VP16 Luc: 1

Results for C[C@H]1CN([C@@H](C)CO)C(=O)c2cc(C#CCN(C)C)cnc2O[C@@H]1CN(C)Cc1cccc(F)c1 ?
F508del corr: -1

How did Oc1cccc2ccc(/C=C/c3ccccc3Cl)nc12 do in these assays?
MC4R antagonist: 7; SMARCA2 act: 12*; F508del corr: 1; MC4R barr agon: -6; SMARCA2 act conf: -5; GAL4-VP16 Luc: 11*

Results for Cc1ccc(OCC(=O)Nc2ccc3c(c2)OCO3)cc1C ?
MC4R antagonist: 26; SMARCA2 act: 2; MC4R barr agon: 0

What do the screens show for `O=C(CCc1nc2ccccc2c(=O)[nH]1)Nc1nnc(SCc2ccccc2)s1`?
MC4R antagonist: -3; SMARCA2 act: -1; F508del corr: -7; MC4R barr agon: -2

How did Cc1ccc(-c2nnn(CC(=O)N(CC(=O)NC3CCCCC3)c3ccc(F)c(Cl)c3)n2)o1 do in these assays?
MC4R antagonist: 0; SMARCA2 act: -1; MC4R barr agon: 5

How did CSc1nc2sc3c(c2c(=O)n1C)CCC3 do in these assays?
MC4R antagonist: 2; SMARCA2 act: -1; F508del corr: 2; MC4R barr agon: -1

What do the screens show for `COc1cccc(NC(=O)N2CC3(C2)[C@H](c2ccccc2)[C@@H](CO)N3C(=O)C2CC2)c1`?
F508del corr: -3

What do the screens show for `Cn1c(=O)[nH]c(=O)c2c1nc(N1CCCCC1)n2CCSc1nc2ccccc2o1`?
MC4R antagonist: 2; SMARCA2 act: -1; F508del corr: 1; MC4R barr agon: -1

How did COc1ccc(NC(=O)Nc2ccc3c(c2)CC(=O)N([C@@H](C)CO)C[C@@H](C)[C@@H](CN(C)C(=O)Nc2c(C)noc2C)O3)cc1 do in these assays?
F508del corr: -5

How did O=C(NN=Cc1c(O)ccc2ccccc12)C1CC1 do in these assays?
MC4R antagonist: -5; SMARCA2 act: -2; F508del corr: 3; MC4R barr agon: 0

Results for C=CS(=O)(=O)c1sc(Cl)c(N2CCOCC2)c1[N+](=O)[O-] ?
MC4R antagonist: 22; SMARCA2 act: 11*; F508del corr: -2; MC4R barr agon: -2; SMARCA2 act conf: -8; GAL4-VP16 Luc: 4

How did CCOc1ccc(-c2nnn(CC(=O)Nc3cc(OC)ccc3OC)n2)cc1OCC do in these assays?
MC4R antagonist: 2; SMARCA2 act: 0; F508del corr: 2; MC4R barr agon: 0

Screening data from PubChem.
